This is an account of results in ChEMBL document CHEMBL3351450 (Bioorg Med Chem, 2014).

The subject of one data set is Liver. As to the kind of experiment: Intrinsic clearance in human liver S9 fraction. Type of data set: ADME, subcellular.
Data set [1] in a line: Metabolic stability in human liver S9 fraction assessed as compound remaining at 1 uM after 5 mins by LC-MS/MS analysis. The format is ADME, subcellular. To be noted: read-out: Stability.
Data set [2] can be described thus: Metabolic stability in human liver S9 fraction assessed as compound remaining at 1 uM after 15 mins by LC-MS/MS analysis. Type of data set: ADME, subcellular. To be noted: read-out: Stability.
Data set [3] is described as follows: AUC (0 to infinity) in Sprague-Dawley rat at 3 mg/kg, iv. Type of data set: ADME, organism-based. The arrangement: dose 3 mg/kg, route intravenous, time infinity. To be noted: plasma. In short, it runs like this:
(§1)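 Male SD rats, 3 per route. Oral dose given by gavage as a suspension in 0.5% Tween 80 (w/v). IV dose given via the femoral vein in DMSO/PEG-400/saline (5:65:30). Tail-vein blood drawn over 24 h and centrifuged to plasma. Parent and metabolite measured by LC–MS/MS.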

Data set [4] in a line: Half life in Sprague-Dawley rat at 30 mg/kg, po. The format is ADME, organism-based. The arrangement: dose 30 mg/kg, route oral. The note with it: in vivo. In short, it runs like this:
as §1

A short description of data set [5]: Cmax in Sprague-Dawley rat at 3 mg/kg, iv. The format is ADME, organism-based. The arrangement: dose 3 mg/kg, route intravenous. To be noted: in vivo. The procedure, abridged:
as §1

Data set [6] is described as follows: Tmax in Sprague-Dawley rat at 3 mg/kg, iv. The arrangement: dose 3 mg/kg, route intravenous. The note with it: in vivo. The format is ADME, organism-based. In short, it runs like this: (§2)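 Male SD rats, three per route. Oral gavage of a suspension in 0.5% Tween 80 (30 mg/kg). IV via femoral vein in DMSO/PEG-400/saline 5:65:30 (3 mg/kg). Tail-vein blood sampled over 24 h. Plasma stored at -20 °C and analysed by LC–MS/MS for parent and metabolite. Values reported as mean ± SD of three rats.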

Data set [7] is described as follows: Tmax in Sprague-Dawley rat at 30 mg/kg, po. The format is ADME, organism-based. The arrangement: dose 30 mg/kg, route oral. To be noted: in vivo. The procedure, abridged: as §2
Data set [8] can be described thus: Half life in Sprague-Dawley rat at 3 mg/kg, iv. The format is ADME, organism-based. The arrangement: dose 3 mg/kg, route intravenous. To be noted: in vivo. In short, it runs like this:
as §1

A short description of data set [9]: Cmax in Sprague-Dawley rat at 30 mg/kg, po. Type of data set: ADME, organism-based. The arrangement: dose 30 mg/kg, route oral. The note with it: in vivo. The procedure, abridged:
as §1

Data set [10] in a line: AUC (0 to infinity) in Sprague-Dawley rat at 30 mg/kg, po. Also noted: time infinity, dose 30 mg/kg, route oral. The format is ADME, organism-based. The note with it: plasma. In short, it runs like this: as §1
A short description of data set [11]: Oral bioavailability in Sprague-Dawley rat at 30 mg/kg. The format is ADME, organism-based. The note with it: in vivo. The procedure, abridged: as §2

Each structure is given as a SMILES string.

A word on the AUC(0-inf): it is the area under the concentration-time curve extrapolated to infinity. Higher therefore signals more exposure. Usually half-life stands for how long it takes for the measured level to halve. Higher therefore signals slow loss. A word on the Cmax: it is the peak of the concentration-time curve. As a reminder, the Tmax is the time from dosing to the highest level. For orientation: bioavailability means the share of a dose that reaches the circulation, judged against a reference dose that is usually intravenous. Low readings indicate little systemic uptake, high ones much systemic uptake.

`Fc1ccc(-c2n[nH]c(CCCc3ccccc3)c2-c2ccncc2)cc1` showed a CLint with Liver of 81.8 µL/min/mg. In data set [1], the remaining at 5 min, 1 µM was 81.5%. The remaining at 0.25 h, 1 µM in [2] was determined as 50.3%.

Turning to `O=C(Cc1ccccc1)Nc1[nH]nc(-c2ccc(F)cc2)c1-c1ccncc1`, the CLint in the data set on Liver stood at 40.6 µL/min/mg. In addition, in [1], the remaining at 5 min, 1 µM is 90.4%. Also, the remaining at 0.25 h, 1 µM in data set [2] is 86.2%.

As for `Cn1nc(NC(=O)Cc2ccccc2)c(-c2ccncc2)c1-c1ccc(F)cc1`, the CLint in the data set on Liver was 68.1 µL/min/mg. Further, the remaining at 5 min, 1 µM in [1] was 84.4%. Besides, in [2], the remaining at 0.25 h, 1 µM came out at 65%.

As to `CC(=O)Nc1onc(-c2ccc(F)cc2)c1-c1ccncc1`, the CLint with Liver was found to be 31.6 µL/min/mg. Besides, the remaining at 5 min, 1 µM in data set [1] was determined as 92.4%. The remaining at 0.25 h, 1 µM in data set [2] was determined as 82.5%.

As to `O=C(Nc1onc(-c2ccc(F)cc2)c1-c1ccncc1)c1ccccc1`, in data set [1], the remaining at 5 min, 1 µM was 39.6%. Besides, the remaining at 0.25 h, 1 µM in data set [2] was determined as 10.9%.

Regarding `O=C(Cc1ccccc1)Nc1onc(-c2ccc(F)cc2)c1-c1ccncc1`, the CLint with Liver turned out to be 91 µL/min/mg. Besides, the remaining at 5 min, 1 µM in [1] was determined as 79.7%. The remaining at 0.25 h, 1 µM in data set [2] came to 64.3%.

`O=C(CCc1ccccc1)Nc1onc(-c2ccc(F)cc2)c1-c1ccncc1` yielded a CLint in the data set on Liver of 455 µL/min/mg. Also, the remaining at 5 min, 1 µM in data set [1] turned out to be 32.1%. For the same compound, in data set [2], the remaining at 0.25 h, 1 µM is 27.9%.

Turning to `O=C(CCCc1ccccc1)Nc1onc(-c2ccc(F)cc2)c1-c1ccncc1`, the CLint with Liver is 272 µL/min/mg. The remaining at 5 min, 1 µM in [1] is 50.7%. Besides, the remaining at 0.25 h, 1 µM in [2] is 28.5%.

For `Nc1onc(-c2ccc(F)cc2)c1-c1ccncn1`, the results for the AUC(0-inf) in data set [3] and in [10] were 924 ng·h/mL and 760 ng·h/mL, respectively. Further, the half-life in data set [4] is 58.8 min; in data set [8] it was 25.7 min. Also, the Cmax was 744 ng/mL in data set [5] and 136 ng/mL in data set [9]. For the same compound, the Tmax in data set [6] was found to be 30 min; in [7] it was 200 min.

For `O=C(Cc1ccccc1)Nc1onc(-c2ccc(F)cc2)c1-c1ccncn1`, in data set [1], the remaining at 5 min, 1 µM is 5.6%.

In the case of `O=C(Cc1ccccc1F)Nc1onc(-c2ccc(F)cc2)c1-c1ccncn1`, the remaining at 5 min, 1 µM in data set [1] was 10%.

Turning to `O=C(Cc1ccccc1Cl)Nc1onc(-c2ccc(F)cc2)c1-c1ccncn1`, in data set [1], the remaining at 5 min, 1 µM was determined as 5.8%.

For `O=C(Cc1c(F)cccc1Cl)Nc1onc(-c2ccc(F)cc2)c1-c1ccncn1`, the figures for the area under the curve AUC(0-inf) in data set [3] and in data set [10] were 505 ng·h/mL and 23.7 ng·h/mL, respectively. In addition, the values for the half-life in [4] and in [8] were 1120 min and 28.4 min, respectively. For the same compound, the highest concentration (Cmax) in data set [5] came to 363 ng/mL; in data set [9] it was 0.88 ng/mL. In addition, the Tmax was found to be 4.8 min in data set [6] and 200 min in [7]. The bioavailability in data set [11] was under 1%. The remaining at 5 min, 1 µM in [1] came to 16.1%.

As to `Cc1ccc(C)c(CC(=O)Nc2onc(-c3ccc(F)cc3)c2-c2ccncn2)c1`, the remaining at 5 min, 1 µM in [1] was 53.9%.

Take `O=C(Cc1ccccc1Cl)Nc1onc(-c2ccc(Cl)cc2)c1-c1ccncn1`: the remaining at 5 min, 1 µM in [1] was found to be 96.6%.

With `O=C(Cc1ccccc1Cl)Nc1onc(-c2ccc(F)cc2F)c1-c1ccncn1`, the remaining at 5 min, 1 µM in data set [1] was 20.4%.

For `Cc1cccc(-c2noc(NC(=O)Cc3ccccc3Cl)c2-c2ccncn2)c1`, in data set [1], the remaining at 5 min, 1 µM worked out at 21.2%.

Consider `Cc1cc(-c2noc(NC(=O)Cc3ccccc3C)c2-c2ccncn2)ccc1F`, for which the remaining at 5 min, 1 µM in [1] worked out at 52.6%.
